Published values from different studies.
Organism: Hepatitis C virus
Read-out: viral replication
Action: inhibitor
Notes: replicon

| SMILES | method | cell line | strain | time | EC50 [nM] |
| --- | --- | --- | --- | --- | --- |
| C=C1CC[C@H](O)C/C1=C/C=C1\CCC[C@]2(C)[C@@H]([C@H](C)/C=C/[C@H](C)C(C)C)CC[C@@H]12 | luciferase | BM4-5 | GETYPE1B | 5 days | 14200 |
| CCN1CCN(C2c3ccccc3-c3ccc(Br)cc32)CC1 (centres unmarked) | – | Huh-7.5.1 | GETYPE2A | 48 h | > 1000 |
| O=C1O[C@H]2[C@@H]3OC(=O)c4cc(O)c(O)c(O)c4-c4c(O)c(O)c5oc(=O)c6c(c(O)c(O)c7oc(=O)c4c5c76)-c4c(cc(O)c(O)c4O)C(=O)OC[C@H]3OC(O)[C@@H]2OC(=O)c2cc(O)c(O)c(O)c2-c2c1cc(O)c(O)c2O (mixture of isomers) | – | Huh-7 | GETYPE2A | 48 h | ~100000 |
| C=C1/C(=C\C=C2/CCC[C@]3(C)[C@@H]([C@H](C)CCCC(C)(C)O)CC[C@@H]23)C[C@@H](O)C[C@@H]1O | luciferase | BM4-5 | GETYPE1B | 5 days | 1100 |
| O=C1N[C@H]2[C@H](CS[C@H]2CCCCC(=O)N2CCC[C@@H]2C(=O)Nc2ccc(/C=C/c3ccc(NC(=O)[C@H]4CCCN4C(=O)Cc4ccccc4)cc3)cc2)N1 | – | – | GETYPE1B | – | > 10000 |
| COc1nc(N)nc2c1ncn2[C@@H]1O[C@H](COP(=O)(N[C@@H](C)C(=O)OCC(C)(C)C)Oc2cccc3ccccc23)[C@@H](O)[C@@]1(C)O (some centres unmarked) | – | – | GETYPE2A | 96 h | 7.3 |
| COC(=O)N[C@H](C(=O)N1CCC[C@H]1c1ncc(-c2ccc(-c3ccc(-c4cnc([C@@H]5CCCN5C(=O)[C@@H](NC(=O)OC)C(C)C)[nH]4)cc3)cc2)[nH]1)C(C)C | – | – | GETYPE1B | – | 0.009 |
| CN1CCN([C@@H](c2ccccc2)c2ccc(Cl)cc2)CC1 | – | Huh-7.5.1 | GETYPE2A | 48 h | 24 |
